Activity calls are given as the source filed them.
How the values were obtained:
Type in all cases: functional, cell-based
Homo sapiens [1] = species: Homo sapiens; experiment: Induction of apoptosis in human GIN8 cells assessed as increase in caspase 3/7 activation at 10 uM measured after 48 hrs by CellEvent caspase 3/7 probe based fluorescence analysis
Summary of the method: (§1)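 Patient-derived GBM cells were exposed to compound diluted in DMEM containing 10% FBS for 48 h. Activated effector caspases-3/7 were then detected with the CellEvent caspase-3/7 fluorescent probe. Data are mean ± SEM of n = 3. Significance was tested by two-way ANOVA with Dunnett's multiple comparisons test.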

Homo sapiens [2] = species: Homo sapiens; experiment: Induction of apoptosis in human GIN28 cells assessed as increase in caspase 3/7 activation at 10 uM measured after 48 hrs by CellEvent caspase 3/7 probe based fluorescence analysis; summary of the method: as §1
Homo sapiens [3] = species: Homo sapiens; experiment: Induction of apoptosis in human GCE28 cells assessed as increase in caspase 3/7 activation at 10 uM measured after 48 hrs by CellEvent caspase 3/7 probe based fluorecence analysis; summary of the method: as §1

Measured: Activity

CN[C@@H]1C[C@H]2O[C@@](C)([C@@H]1OC)n1c3ccccc3c3c4c(c5c6ccccc6n2c5c31)C(=O)NC4
active: all assays above
